The values below come from ChEMBL document CHEMBL4043172, “Constructing novel dihydrofuran and dihydroisoxazole analogues of isocombretastatin-4 as tubulin polymerization inhibitors through [3+2] reactions” (Bioorg Med Chem, 2017).

pIC50: −log10 of the molar value. Active and inactive are the calls of the source. The calls are words filed in the database; no cut-off is given here.

One experiment deals with PC-3. Nature of the experiment: Cytotoxicity against human PC3 cells assessed as reduction in cell viability incubated for 48 hrs by SRB assay. To be noted: PC-3, 48 h. Format: functional, cell-based. The method in brief: (§1)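 SRB colorimetric antiproliferative assay. Cells were grown in RPMI-1640 with 10% heat-inactivated FBS and penicillin/streptomycin at 37 °C and 5% CO2, and compound-exposed for 48 h. IC50 is the concentration causing 50% inhibition of cell viability, given as mean ± SD of three determinations.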

A further experiment deals with HeLa. Nature of the experiment: Cytotoxicity against human HeLa cells assessed as reduction in cell viability incubated for 48 hrs by SRB assay. The experiment is classed as functional, cell-based. The procedure, abridged:
as §1
(In SRB staining, fixed cells bind dye roughly in proportion to their protein.)

For experiment [1], the species on record is Sus scrofa. Nature of the experiment: Induction of porcine brain tubulin polymerization at 3 uM incubated for 80 mins by fluorescence based spectrophotometry. The procedure, abridged: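 Fluorescence-based cell-free kit assay. Tubulin (10 mg/mL) in buffer 1 with tubulin glycerol buffer and GTP (100 mM stock) was incubated with compound or DMSO vehicle for 80 min at 37 °C. Polymerization was followed as fluorescence increase read every minute at 360 nm excitation and 460 nm emission.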

Experiment [2] is filed under the species Sus scrofa. Nature of the experiment: Inhibition of porcine brain tubulin polymerization at 3 uM incubated for 80 mins by fluorescence based spectrophotometry. The method in brief:
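Fluorescence-based kit assay. Tubulin (10 mg/mL) in buffer 1 with tubulin glycerol buffer and GTP (100 mM stock) was incubated with compound at 3 µM, with DMSO as vehicle control, at 37 °C for 80 min. Polymerization was followed as the fluorescence increase, read every minute at 360 nm excitation and 460 nm emission.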

Broadly, the pIC50 is the IC50 on a negative log10 scale, so that one unit is a factor of ten. Regarding `COc1ccc(C2(c3cc(OC)c(OC)c(OC)c3)CC(C(C)=O)=C(C)O2)cc1O` (stereo not drawn), the negative-log IC50 (pIC50) is 5.20 in the experiment with PC-3 and < 5.00 in the experiment with HeLa.

In the case of `COc1ccc(C2(c3cc(OC)c(OC)c(OC)c3)CC(c3ccccc3Cl)=NO2)cc1O` (stereo not drawn), the negative-log IC50 (pIC50) in the experiment with PC-3 was 6.09; in the experiment with HeLa, 5.49.

On to `CCCCC1(c2cc(OC)c(OC)c(OC)c2)CC(C(=O)c2ccccc2)=C(c2ccccc2)O1` (stereo not drawn), for which the pIC50 with PC-3 and in the experiment on HeLa was < 5.00 in each case.

As for `CCCCC1(c2cc(OC)c(OC)c(OC)c2)CC(C#N)=C(c2ccc(Cl)cc2)O1` (stereo not drawn), the negative logarithm of the IC50 (pIC50) in the experiment on PC-3 and in the experiment with HeLa was < 5.00 in each case.

As for `CCCCC1(c2cc(OC)c(OC)c(OC)c2)CC(c2ccc(Cl)cc2)=NO1` (stereo not drawn), the pIC50 in the experiment on PC-3 and in the experiment on HeLa was < 5.00 in each case.

On to `COc1ccc(C2(c3cc(OC)c(OC)c(OC)c3)CC(C#N)=C(c3ccccc3Cl)O2)cc1O` (stereo not drawn), for which the pIC50 is 6.10 in the experiment with PC-3 and < 5.00 with HeLa.

`COc1ccc([C@@]2(c3cc(OC)c(OC)c(OC)c3)CC3=C(CCCC3=O)O2)cc1O`: the values for the pIC50 in the experiment with PC-3 and with HeLa were 4.77 and < 5.00, respectively.

With `COc1ccc([C@@]2(c3cc(OC)c(OC)c(OC)c3)CC(C#N)=C(c3ccccc3)O2)cc1O`, the negative logarithm of the IC50 (pIC50) in the experiment on PC-3 is 5.02; with HeLa, < 5.00.

Take `CCCCC1(c2cc(OC)c(OC)c(OC)c2)CC(C#N)=C(C(C)(C)C)O1` (stereo not drawn): the negative-log IC50 (pIC50) in the experiment on PC-3 and in the experiment with HeLa was < 5.00 throughout.

With `COc1ccc(C2(c3cc(OC)c(OC)c(OC)c3)CC(c3ccc(O)c(O)c3)=NO2)cc1O` (stereo not drawn), the pIC50 with PC-3 was 5.02; in the experiment on HeLa, < 5.00.

With `COc1ccc(C2(c3cc(OC)c(OC)c(OC)c3)CC(C#N)=C(C(C)(C)C)O2)cc1O` (stereo not drawn), the pIC50 in the experiment on PC-3 and with HeLa was < 5.00 throughout.

For `CCCCC1(c2cc(OC)c(OC)c(OC)c2)CC(c2ccc(Cl)cc2OC)=NO1` (stereo not drawn), the negative-log IC50 (pIC50) in the experiment with PC-3 and with HeLa was < 5.00 throughout.

On to `COc1ccc([C@]2(c3cc(OC)c(OC)c(OC)c3)CC3=C(CCCC3=O)O2)cc1O`, for which the results for the pIC50 in the experiment with PC-3 and in the experiment with HeLa were 4.82 and < 5.00, respectively.

For `COc1ccc(C2(c3cc(OC)c(OC)c(OC)c3)CC(C#N)=C(c3ccc(Br)cc3)O2)cc1O` (stereo not drawn), the negative-log IC50 (pIC50) in the experiment on PC-3 and with HeLa was < 5.00 throughout.

For `COc1ccc(C2(c3cc(OC)c(OC)c(OC)c3)CC(c3ccccc3[N+](=O)[O-])=NO2)cc1O` (stereo not drawn), the pIC50 in the experiment with PC-3 was 5.09; with HeLa, < 5.00.

Take `COc1ccc(C2(c3cc(OC)c(OC)c(OC)c3)CC(C#N)=C(c3ccc(F)cc3)O2)cc1O` (stereo not drawn): the results for the pIC50 in the experiment on PC-3 and in the experiment with HeLa were 6.09 and 5.14, respectively.

For the compound `COc1ccc(C2(c3cc(OC)c(OC)c(OC)c3)CC(c3ccc(O)c(OC)c3)=NO2)cc1O` (stereo not drawn), the negative logarithm of the IC50 (pIC50) in the experiment on PC-3 and with HeLa was < 5.00 each time.

`COc1ccc(C2(c3cc(OC)c(OC)c(OC)c3)CC(C#N)=C(c3ccc(C)cc3)O2)cc1O` (stereo not drawn): the negative logarithm of the IC50 (pIC50) was 5.16 in the experiment on PC-3 and < 5.00 in the experiment with HeLa.

As for `COc1ccc(C2(c3cc(OC)c(OC)c(OC)c3)CC(c3ccc(Cl)cc3OC)=NO2)cc1O` (stereo not drawn), the pIC50 with PC-3 and in the experiment on HeLa was < 5.00 throughout.

Take `COc1ccc(C2=NOC(c3ccc(OC)c(O)c3)(c3cc(OC)c(OC)c(OC)c3)C2)cc1` (stereo not drawn): the negative logarithm of the IC50 (pIC50) in the experiment with PC-3 and in the experiment on HeLa was < 5.00 throughout.

As to `COc1ccc(C2(c3cc(OC)c(OC)c(OC)c3)CC(C(=O)c3ccccc3)=C(C)O2)cc1O` (stereo not drawn), the pIC50 in the experiment with PC-3 and in the experiment with HeLa was < 5.00 in each case.

On to `COc1ccc(C2(c3cc(OC)c(OC)c(OC)c3)CC(c3ccccc3)=NO2)cc1O` (stereo not drawn), for which the pIC50 in the experiment with PC-3 and in the experiment on HeLa was < 5.00 in each case.

`CCCCC1(c2cc(OC)c(OC)c(OC)c2)CC(c2ccc(O)c(OC)c2)=NO1` (stereo not drawn): the negative logarithm of the IC50 (pIC50) in the experiment on PC-3 and in the experiment on HeLa was < 5.00 each time.

For `COc1ccc(C2(c3cc(OC)c(OC)c(OC)c3)CC(c3ccc(O)cc3)=NO2)cc1O` (stereo not drawn), the negative logarithm of the IC50 (pIC50) with PC-3 is < 5.00; with HeLa it was 5.12.

Take `COc1ccc(C2(c3cc(OC)c(OC)c(OC)c3)CC(C(=O)c3ccccc3)=C(c3ccccc3)O2)cc1O` (stereo not drawn): the pIC50 in the experiment on PC-3 is 6.11; in the experiment on HeLa, 5.63.

As for `COc1ccc(C2(c3cc(OC)c(OC)c(OC)c3)CC(C#N)=C(c3ccc(Cl)cc3)O2)cc1O` (stereo not drawn), the values for the pIC50 in the experiment on PC-3 and in the experiment with HeLa were 6.07 and < 5.00, respectively.

For the compound `COc1ccc([C@]2(c3cc(OC)c(OC)c(OC)c3)CC(C#N)=C(c3ccccc3)O2)cc1O`, the pIC50 in the experiment with PC-3 was 4.99; in the experiment on HeLa, < 5.00.

For the compound `COc1ccc(C2(c3cc(OC)c(OC)c(OC)c3)CC(C#N)=C(c3ccc(Cl)c(Cl)c3)O2)cc1O` (stereo not drawn), the pIC50 in the experiment on PC-3 and in the experiment with HeLa was < 5.00 in each case.

Turning to `COc1ccc(C2(c3cc(OC)c(OC)c(OC)c3)CC(c3cc(OC)c(OC)c(OC)c3Cl)=NO2)cc1O` (stereo not drawn), the negative logarithm of the IC50 (pIC50) was 5.06 with PC-3 and < 5.00 in the experiment with HeLa.

Regarding `COc1ccc(C2(c3cc(OC)c(OC)c(OC)c3)CC(C#N)=C(c3cccs3)O2)cc1O` (stereo not drawn), the figures for the pIC50 in the experiment on PC-3 and in the experiment with HeLa were 5.32 and < 5.00, respectively.

For the compound `CC(=O)O[C@H]1C(=O)[C@@]2(C)[C@H]([C@H](OC(=O)c3ccccc3)[C@]3(O)C[C@H](OC(=O)[C@H](O)[C@@H](NC(=O)c4ccccc4)c4ccccc4)C(C)=C1C3(C)C)[C@]1(OC(C)=O)CO[C@@H]1C[C@@H]2O`, the result in the experiment filed under Sus scrofa [1] was Active.

`COc1ccc(C2=NOC(c3ccc(OC)c(O)c3)(c3cc(OC)c(OC)c(OC)c3)C2)cc1O` (stereo not drawn): the pIC50 in the experiment with PC-3 and with HeLa was < 5.00 each time.

`COc1ccc(C2(c3cc(OC)c(OC)c(OC)c3)CC(C(=O)C(F)(F)F)=C(C)O2)cc1O` (stereo not drawn): the values for the pIC50 in the experiment on PC-3 and with HeLa were 5.02 and < 5.00, respectively.

Take `COc1ccc(C2(c3cc(OC)c(OC)c(OC)c3)CC(c3ccc([N+](=O)[O-])cc3)=NO2)cc1O` (stereo not drawn): the pIC50 in the experiment with PC-3 and with HeLa was < 5.00 in each case.

Consider `COc1ccc(C2(c3cc(OC)c(OC)c(OC)c3)CC(c3ccc(C)cc3)=NO2)cc1O` (stereo not drawn), for which the pIC50 with PC-3 was 6.07; in the experiment on HeLa, 5.35.

Take `CCC(=O)C1=C(CC)OC(c2ccc(OC)c(O)c2)(c2cc(OC)c(OC)c(OC)c2)C1` (stereo not drawn): the pIC50 in the experiment with PC-3 is 5.07; with HeLa, < 5.00.

With `COc1ccc(C2(c3cc(OC)c(OC)c(OC)c3)CC(c3ccccn3)=NO2)cc1O` (stereo not drawn), the negative-log IC50 (pIC50) in the experiment on PC-3 and with HeLa was < 5.00 each time.

`COc1ccc(C2=C(C#N)CC(c3ccc(OC)c(O)c3)(c3cc(OC)c(OC)c(OC)c3)O2)cc1` (stereo not drawn): the negative-log IC50 (pIC50) with PC-3 and in the experiment with HeLa was < 5.00 throughout.

Turning to `C=C(c1ccc(OC)c(O)c1)c1cc(OC)c(OC)c(OC)c1`, the negative-log IC50 (pIC50) in the experiment on PC-3 was 9.00; in the experiment with HeLa, 7.07. Also, in the experiment listed under Sus scrofa [2], the inhibition result is “Active”.
